Active and inactive are the calls of the source. No cut-off for these calls is given here.
Legend:
[1] = target: T1, Nitric oxide synthase, inducible (Mus musculus) (UniProt P29477); assay: Inhibition of iNOS in mouse macrophages assessed as reduction in LPS-induced nitric oxide production at 100 uM incubated for overnight by griess assay relative to control
T1 sequence (whole entry): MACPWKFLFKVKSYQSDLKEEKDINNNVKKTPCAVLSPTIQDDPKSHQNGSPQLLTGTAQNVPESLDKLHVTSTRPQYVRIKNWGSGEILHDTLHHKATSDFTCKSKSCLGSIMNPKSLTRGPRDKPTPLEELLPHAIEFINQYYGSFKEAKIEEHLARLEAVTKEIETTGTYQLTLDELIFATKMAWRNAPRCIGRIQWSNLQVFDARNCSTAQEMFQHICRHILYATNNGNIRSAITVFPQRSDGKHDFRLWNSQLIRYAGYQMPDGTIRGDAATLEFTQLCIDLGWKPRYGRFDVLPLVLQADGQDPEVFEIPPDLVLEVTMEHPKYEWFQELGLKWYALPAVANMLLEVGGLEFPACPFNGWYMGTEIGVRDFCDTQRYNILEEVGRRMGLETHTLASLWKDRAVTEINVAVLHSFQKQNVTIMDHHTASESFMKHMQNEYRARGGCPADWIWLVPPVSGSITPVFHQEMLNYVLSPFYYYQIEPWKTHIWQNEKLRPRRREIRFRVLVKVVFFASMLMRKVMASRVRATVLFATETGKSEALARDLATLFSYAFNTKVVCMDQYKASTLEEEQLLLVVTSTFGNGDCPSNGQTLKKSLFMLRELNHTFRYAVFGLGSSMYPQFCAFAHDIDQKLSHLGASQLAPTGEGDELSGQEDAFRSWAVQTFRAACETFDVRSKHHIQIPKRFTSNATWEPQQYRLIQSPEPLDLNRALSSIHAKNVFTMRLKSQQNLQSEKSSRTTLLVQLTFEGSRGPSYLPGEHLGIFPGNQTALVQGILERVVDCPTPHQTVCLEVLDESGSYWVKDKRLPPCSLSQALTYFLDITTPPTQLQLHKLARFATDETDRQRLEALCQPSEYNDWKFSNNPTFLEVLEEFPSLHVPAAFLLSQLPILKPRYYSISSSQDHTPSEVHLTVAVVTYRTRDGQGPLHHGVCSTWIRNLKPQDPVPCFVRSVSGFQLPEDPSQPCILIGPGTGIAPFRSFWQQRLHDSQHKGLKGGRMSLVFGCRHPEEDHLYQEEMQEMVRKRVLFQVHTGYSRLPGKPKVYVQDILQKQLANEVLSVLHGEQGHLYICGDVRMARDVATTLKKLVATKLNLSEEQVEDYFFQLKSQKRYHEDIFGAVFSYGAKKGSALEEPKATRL
Outline: (§1)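 Murine macrophages seeded at 4 x10^4 per well with compound at 50 or 100 µM, with or without LPS (100 ng/mL), overnight under standard conditions. Supernatant mixed 1:1 with Griess reagent and read at 570 nm. Nitrite quantified from a NaNO2 standard curve. Triplicates in three independent experiments.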

[2] = target: T2, Prostaglandin G/H synthase 1 (Bos taurus) (UniProt O62664); assay: Inhibition of bovine COX1 at 100 uM using arachidonic acid as substrate preincubated for 5 mins followed by substrate addition and measured after 5 mins by […]-based fluorescence assay relative to control
T2 sequence (whole entry): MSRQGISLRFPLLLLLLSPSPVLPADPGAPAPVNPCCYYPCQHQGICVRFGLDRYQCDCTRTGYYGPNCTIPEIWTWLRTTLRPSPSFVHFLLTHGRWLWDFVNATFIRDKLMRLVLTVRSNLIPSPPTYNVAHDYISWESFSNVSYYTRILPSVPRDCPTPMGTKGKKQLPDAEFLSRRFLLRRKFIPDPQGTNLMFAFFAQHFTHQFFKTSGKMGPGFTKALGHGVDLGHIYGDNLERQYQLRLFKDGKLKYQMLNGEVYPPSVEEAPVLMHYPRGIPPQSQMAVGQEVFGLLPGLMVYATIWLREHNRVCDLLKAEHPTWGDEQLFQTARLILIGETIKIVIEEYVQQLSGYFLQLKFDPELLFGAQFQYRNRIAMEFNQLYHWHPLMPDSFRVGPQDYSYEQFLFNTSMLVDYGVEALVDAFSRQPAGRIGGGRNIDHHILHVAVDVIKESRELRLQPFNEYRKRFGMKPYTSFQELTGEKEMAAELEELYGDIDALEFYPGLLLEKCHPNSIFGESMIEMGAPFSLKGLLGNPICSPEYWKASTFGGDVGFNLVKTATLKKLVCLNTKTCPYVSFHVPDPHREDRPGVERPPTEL
Outline: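 Bovine COX-1 preincubated 5 min in buffer with compound (100 µM) or SC-560 as reference. ADHP and arachidonic acid then added, and resorufin fluorescence read after 5 min (ex 530–540 / em 585–595 nm). Resorufin arises from ADHP reacting with the COX-derived PGG2.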

Rattus norvegicus = assay: Antiinflammatory activity in Wistar rat assessed as inhibition of carrageenan-induced paw edema formation at 100 mg/kg, po administered 1 hr before carrageenan stimulation and measured after up to 6 hrs relative to control; assay type: functional
Outline: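 Male Wistar rats (250–300 g), N = 5 per group, dosed orally 1 h before 0.1 mL of 1% carrageenan in physiological saline was injected into the right paw. Paw volume was read by plethysmometer at 0, 1, 2, 3, 4, 5 and 6 h. Edema was taken as the right-minus-left paw volume difference. % inhibition = (untreated − treated)/untreated × 100 at each time point.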

[3] = Cytotoxicity against mouse RAW264.7 cells assessed as cell viability at 100 uM measured after 24 hrs by MTT assay relative to control; assay type: cell-based; details: read-out: Activity
Outline: (§2)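 RAW 264.7 murine macrophages grown in RPMI-1640 with 10% heat-inactivated FBS at 37 °C, 5% CO2. Cells seeded at 4 x10^4 per well and exposed 24 h to 0–500 µM compound (DMSO 0.2% final). Medium replaced with 0.5 mg/mL MTT for 4 h, formazan dissolved in isopropanol, absorbance read at 570 nm. Triplicates in three independent experiments.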

[4] = target: T3, Prostaglandin G/H synthase 2 (Homo sapiens, UniProt P35354); assay: Inhibition of human recombinant COX-2 using arachidonic acid as substrate preincubated for 15 mins followed by substrate addition and measured after 5 mins by […]-based fluorescence assay
T3 sequence (P35354 whole entry): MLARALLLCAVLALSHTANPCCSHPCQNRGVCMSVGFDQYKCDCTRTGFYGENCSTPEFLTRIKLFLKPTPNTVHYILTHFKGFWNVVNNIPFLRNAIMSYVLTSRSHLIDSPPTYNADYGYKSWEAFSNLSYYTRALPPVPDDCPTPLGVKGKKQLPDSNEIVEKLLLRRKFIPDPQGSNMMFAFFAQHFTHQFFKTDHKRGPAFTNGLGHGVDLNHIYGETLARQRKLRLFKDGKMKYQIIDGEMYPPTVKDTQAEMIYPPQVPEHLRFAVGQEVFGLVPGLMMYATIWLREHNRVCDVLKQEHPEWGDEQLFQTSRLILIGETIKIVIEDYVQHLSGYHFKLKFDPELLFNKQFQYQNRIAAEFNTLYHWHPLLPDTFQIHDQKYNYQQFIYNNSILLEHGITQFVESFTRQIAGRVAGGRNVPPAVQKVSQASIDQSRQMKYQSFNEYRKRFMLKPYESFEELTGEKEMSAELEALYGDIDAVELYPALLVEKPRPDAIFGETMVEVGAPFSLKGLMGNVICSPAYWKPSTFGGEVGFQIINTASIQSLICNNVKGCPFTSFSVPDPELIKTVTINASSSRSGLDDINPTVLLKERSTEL
Outline: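 Human recombinant COX-2 preincubated 15 min in buffer with compound (100 µM) or DuP-697 as reference. ADHP and arachidonic acid then added, and resorufin fluorescence read after 5 min (ex 530–540 / em 585–595 nm).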

[5] = Cytotoxicity against mouse RAW264.7 cells assessed as cell viability at 500 uM measured after 24 hrs by MTT assay relative to control; assay type: cell-based; details: read-out: Activity; outline: as §2
[6] = target: T1, Nitric oxide synthase, inducible (Mus musculus); assay: Inhibition of iNOS in mouse macrophages assessed as reduction in LPS-induced nitric oxide production at 50 uM incubated for overnight by griess assay relative to control; outline: as §1
[7] = Selectivity index, ratio of inhibition of human recombinant COX-2 at 100 uM to inhibition of bovine COX-1 at 100 uM
Outline: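 SI is COX-2/COX-1 activity ratio. Percent inhibition at 100 µM: human recombinant COX-2 (15 min preincubation) and bovine COX-1 (5 min preincubation). Fluorometric ADHP/arachidonic acid read-out after 5 min.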

RAW264.7 = assay: Cytotoxicity against mouse RAW264.7 cells assessed as reduction in cell viability at 500 uM measured after 24 hrs by MTT assay; assay type: cell-based; details: raw264.7, 24 h; outline: as §2

SMILES: Nc1ccc(-n2c(-c3ccc(Cl)cc3)nc3ccccc32)cc1
- inhibition [1]: 52.2%
- inhibition [2]: 39%
- inhibition (Rattus norvegicus): Active
- viability at 24 h, 100 µM [3]: > 90%
- IC50 [4]: 193 µM
- viability at 24 h, 500 µM [5]: ≥ 80%
- inhibition [6]: 24.9%
- Selectivity Index [7]: 1.15

SMILES: O=[N+]([O-])c1ccc(-n2c(-c3ccc(Cl)cc3)nc3ccccc32)cc1
- inhibition [1]: 53.9%
- inhibition [2]: 17.6%
- inhibition (Rattus norvegicus): Active
- Activity (RAW264.7): Toxic
- viability at 24 h, 100 µM [3]: > 90%
- inhibition [6]: 53.2%
- Selectivity Index [7]: 1.37

SMILES: O=C(O)c1ccc(-c2nc3ccccc3n2-c2ccc([N+](=O)[O-])cc2)cc1
- inhibition [1]: 46.2%
- inhibition [2]: 31%
- inhibition (Rattus norvegicus): Active
- Activity (RAW264.7): Toxic
- viability at 24 h, 100 µM [3]: > 90%
- inhibition [6]: 32.6%
- Selectivity Index [7]: 1.06

SMILES: O=[N+]([O-])c1ccc(-n2c(-c3ccccc3)nc3ccccc32)cc1
- inhibition [1]: 44%
- inhibition [2]: 40.6%
- inhibition (Rattus norvegicus): Active
- Activity (RAW264.7): Toxic
- viability at 24 h, 100 µM [3]: > 90%
- IC50 [4]: 162 µM
- inhibition [6]: 38.1%
- Selectivity Index [7]: 1.05

SMILES: CC(C)Cc1ccc(C(C)C(=O)O)cc1 (stereo not drawn) [IBUPROFEN]
- inhibition [1]: 83.7%
- inhibition [2]: 56.6%
- inhibition in vivo at 100 mg/kg (Rattus norvegicus): 42%
- inhibition [6]: 82.1%

SMILES: O=[N+]([O-])c1ccc(-n2c(-c3ccc(Br)cc3)nc3ccccc32)cc1
- inhibition [1]: 45.8%
- inhibition [2]: 18.3%
- inhibition in vivo at 100 mg/kg (Rattus norvegicus): 42%
- Activity (RAW264.7): Toxic
- viability at 24 h, 100 µM [3]: > 90%
- IC50 [4]: 102 µM
- inhibition [6]: 46.5%
- Selectivity Index [7]: 2.77

SMILES: CC(=O)Nc1ccc(-n2c(-c3ccc(Br)cc3)nc3ccccc32)cc1
- inhibition [1]: 83.6%
- inhibition [2]: 48.7%
- inhibition (Rattus norvegicus): Active
- viability at 24 h, 100 µM [3]: > 90%
- inhibition [6]: 77.3%
- Selectivity Index [7]: 0.58

Reference: ChEMBL document CHEMBL4627345, “Anti-inflammatory effect and inhibition of nitric oxide production by targeting COXs and iNOS enzymes with the 1,2-diphenylbenzimidazole pharmacophore” (Bioorg Med Chem, 2020)
